Bioassay records deposited in PubChem BioAssay by several laboratories.
Rev-RRE block: HIV-1 Rev-RRE binding inhibitors, primary screen, biochemical, FRET, protein-RNA interaction; Rev peptide-RRE RNA binding; inhibition, % at 8 µM; 0.79% of 97,000 active; AID 704, 2007;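 active = inhibition above the screen-wide mean plus 3 SD, cut at about 35% in these data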
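Test system: Cy5-tagged RRE RNA duplex with fluorescein-tagged Rev peptide; Probe or stimulus: labelled Rev peptide; Schedule: 5 min preincubation and 15 min binding, 25 °C; Signal: FRET fluorescence readout; Evaluation: % inhibition from 671/540 nm acceptor-to-donor ratio, scaled between controls; Control set: DMSO and neomycin B.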
EphB4 antag: EphB4-ephrin-B2 interaction antagonists, primary screen, biochemical, TNYL-RAW peptide probe, fluorescence polarization | Ephrin type-B receptor 4 (Homo sapiens), P54760 | EphB4 LBD / TNYL-RAW-Alexa532 peptide | inhibition, % at 7 µM | 0.15% of 97,000 active;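 active = inhibition above the screen-wide mean inhibition plus 3 SD, cut at about 15% in these data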
LYP inh 2: PTPN22 phosphatase inhibitors, primary screen, biochemical, DiFMUP fluorescence, 2 µM. Tyrosine-protein phosphatase non-receptor type 22 (Homo sapiens), Q9Y2R2. recombinant LYP catalytic domain. inhibition, % at 2 µM. 0.21% of 96,000 active;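 active = inhibition at 2 µM at or above a set limit, the screen mean plus 3 SD, cut at about 24% in these data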
LYP act: LYP phosphatase activators, primary screen, biochemical, DiFMUP fluorescence, 2 µM | recombinant LYP; 0 = plate median, 100 = signal doubled | activation, % at 2 µM | 0.11% of 96,000 active | AID 697, 2007;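 active = activation at 2 µM above a set limit, the mean plus 5 SD, cut at about 37% in these data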
FAK blocker: FAK kinase inhibitors, primary screen, biochemical. Focal adhesion kinase 1 (Homo sapiens), Q05397. biochemical FAK kinase activity assay. inhibition, %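 (tested at 7 µM)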. 0.84% of 97,000 active; in the data active = inhibition above about 19%
Target sequence (Q05397 whole entry, looked up): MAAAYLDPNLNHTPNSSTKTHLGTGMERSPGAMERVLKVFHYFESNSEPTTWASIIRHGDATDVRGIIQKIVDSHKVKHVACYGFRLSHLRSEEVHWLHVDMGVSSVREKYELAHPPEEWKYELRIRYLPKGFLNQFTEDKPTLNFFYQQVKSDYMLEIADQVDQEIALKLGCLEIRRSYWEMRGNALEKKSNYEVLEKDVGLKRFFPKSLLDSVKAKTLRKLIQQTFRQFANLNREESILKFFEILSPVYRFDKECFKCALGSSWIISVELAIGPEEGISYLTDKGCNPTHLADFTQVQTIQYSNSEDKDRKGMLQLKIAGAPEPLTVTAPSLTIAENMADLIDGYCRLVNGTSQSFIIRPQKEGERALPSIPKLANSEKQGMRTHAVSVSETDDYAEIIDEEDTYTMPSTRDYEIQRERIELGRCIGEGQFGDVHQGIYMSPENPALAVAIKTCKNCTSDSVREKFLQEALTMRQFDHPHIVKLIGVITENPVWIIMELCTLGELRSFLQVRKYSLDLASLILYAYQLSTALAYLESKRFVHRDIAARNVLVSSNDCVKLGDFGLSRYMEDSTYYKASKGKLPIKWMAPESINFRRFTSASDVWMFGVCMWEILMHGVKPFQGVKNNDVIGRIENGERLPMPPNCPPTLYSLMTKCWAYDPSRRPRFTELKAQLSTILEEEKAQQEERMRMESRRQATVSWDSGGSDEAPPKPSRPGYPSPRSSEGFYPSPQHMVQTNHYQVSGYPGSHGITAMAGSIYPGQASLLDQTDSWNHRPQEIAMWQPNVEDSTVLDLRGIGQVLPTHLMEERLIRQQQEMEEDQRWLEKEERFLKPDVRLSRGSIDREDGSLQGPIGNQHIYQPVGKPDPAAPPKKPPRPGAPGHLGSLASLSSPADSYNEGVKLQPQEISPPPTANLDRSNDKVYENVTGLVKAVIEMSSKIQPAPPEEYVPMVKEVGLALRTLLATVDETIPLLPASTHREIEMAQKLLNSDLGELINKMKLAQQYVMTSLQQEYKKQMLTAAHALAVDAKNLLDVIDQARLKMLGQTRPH
Hits are given with their value; n = inactive; x = no result given; [ ] = remark or other dose. An excerpt weighted towards active compounds, which were near 1.9% of everything screened.

SMILES | Rev-RRE block | EphB4 antag | LYP inh 2 | LYP act | FAK blocker
O=C1/C(=C/c2ccc(N3CCCC3)cc2)NC(=S)N1C1CC1 | 137[fluorescence artefact?] | n | n | n | n
Cc1nn(-c2ccccc2)c(C)c1C(=O)OC/C(O)=C(\C#N)c1nc2ccccc2[nH]1 | 40 | n | n | n | n
CN(c1ncc(C(F)(F)F)cc1Cl)n1cc(C(N)=O)c2ccccc2c1=O | n | n | n | n | n
CCOC(=O)C1=C(CSc2nc(-c3ccccc3)ccc2C#N)OC(N)=C(C#N)C1c1ccc(OC)cc1 (configuration not stated) | 44 | n | n | n | n
Cc1cc(C(=O)CN2C(=O)NC(c3ccccc3)(c3ccccc3)C2=O)c(C)n1Cc1ccccc1 | n | 20 | n | n | n
Cc1nc(NCCc2ccccc2)c2oc3ccccc3c2n1 | n | n | n | n | n
COc1ccc(/C=C/c2ccncc2)cc1 | n | n | n | n | n
Cc1c2cc(O)c(=O)cc-2oc2cc(O)c(O)cc12 | 140[fluorescence artefact?] | 49[fluorescence artefact?] | 94 | n | n
CCN(CC)S(=O)(=O)c1ccc(NC(=O)Cn2cnc3ccccc3c2=O)cc1 | n | n | n | n | n
CCOC(=O)CCSc1nc(C)cc(C(F)(F)F)c1C#N | 80 | n | n | n | n
CN(C)c1ccc(/C=c2\sc3nc(-c4ccccc4)nn3c2=O)cc1 | 75 | n | n | n | n
CCOC(=O)c1c(C)oc2c1c1c(c3ccccc32)OCN(Cc2cccnc2)C1 | n | 16 | n | n | n
CCOC(=O)N1CCN(C(=O)C2CCN(Cc3nc(-c4ccccc4C)oc3C)CC2)CC1 | n | n | x | x | n
O=c1cc(-c2ccccc2F)oc2ccccc12 | n | n | n | n | n
CCOC(=O)C(NCc1ccc2c(c1)OCO2)(NC(=O)c1ccccc1)C(F)(F)F (configuration not stated) | n | n | n | n | n
CCCCNC(=S)Nc1ccccc1F | n | n | n | n | n
S=c1[nH]nc(C2CCCCC2)n1/N=C/c1ccc(Br)s1 | n | n | n | n | n
CC(=O)Nc1cccc(NC(=O)C2CCCN2C(=O)Nc2ccccc2C)c1 (configuration not stated) | n | n | n | n | n
COc1cccc(OCC(O)CO)c1 (configuration not stated) | n | n | n | n | n
N/C(=N\c1nc2c(c(=O)[nH]1)CCC2)Nc1cccc2ccccc12 | n | n | n | n | n
CC1CCN(C(=O)N2c3ccccc3Sc3ccccc32)CC1 | n | n | n | n | n
COCCCNC(=O)c1sc2ncnc(N3CCc4ccccc4C3)c2c1C | n | n | n | n | 23
O=C(c1ccc(COc2ccc(Cl)cc2)o1)N1CCN(Cc2ccc3c(c2)OCO3)CC1 | n | n | n | n | n
CCOC(=O)c1sc2cc([N+](=O)[O-])cc(SCC(C)C)c2c1N | 62 | n | n | n | n
NC(=S)c1cc2ccc(O)cc2oc1=O | n | n | n | n | n
SMILES | Rev-RRE block | EphB4 antag | LYP inh 2 | LYP act | FAK blocker
Cn1cc(S(=O)(=O)N2CCN(c3ccccc3)CC2)c(=O)n(C)c1=O | n | 16 | n | n | n
CCOc1ccc(N(CC(=O)Nc2ccccc2C(=O)NCc2ccco2)S(C)(=O)=O)cc1 | n | n | 41 | n | n
C=CCc1cc(C)cc(C)c1OCCn1cncn1 | n | 17 | n | n | n
COc1ccccc1NC(=O)CSc1nc2n[nH]c(C)c2c(=N)n1-c1ccccc1Cl | n | n | n | n | 21
CCOc1cc(N2CCOCC2)c(OCC)cc1NS(=O)(=O)c1ccc(Cl)s1 | n | n | n | n | n
CC(c1nnc(SCC(=O)NC(=O)NCc2ccco2)n1-c1ccc(Cl)cc1)N(C)C (configuration not stated) | n | n | n | n | n
CN1CCc2nc(SCc3ccc(Cl)cc3)c(C#N)c(-c3cccs3)c2C1 | 40 | n | n | n | n
O=c1cc(O)c2c(=O)n(-c3ccccc3)c3ccccc3c2o1 | 45 | n | n | n | n
CCOC(=O)Cc1csc(NC(=O)c2sc3nc4c(C)cc(C)cc4cc3c2N)n1 | 107[fluorescence artefact?] | n | n | n | n
CCOC(=O)CCSc1nc(-c2ccc3c(c2)OCO3)cc(C(F)(F)F)c1C#N | n | n | n | n | n
C=CCn1c(NCCO)nc2c1c(=O)n(C)c(=O)n2C | 56 | n | n | n | n
COc1cc(/C=c2\sc3nc(-c4ccncc4)nn3c2=O)ccc1OC(C)=O | n | n | n | n | n
C=CCc1cc(/C=C2/NC(=S)NC2=O)cc(OC)c1O | n | n | n | n | n
Cc1ccc(N2CCN(C(=O)N3CCCC3)CC2)cc1C | n | n | n | n | n
C=CCn1c(=O)/c(=C2/SC(C)=C(C)N2CC)s/c1=C1/C(=O)N(C)C(=S)N1c1ccccc1 | n | n | n | n | n
Cc1ccc(Cn2c(N)c(S(=O)(=O)c3cccs3)c3nc4ccccc4nc32)cc1 | n | n | n | n | n
CCOc1ccc(-c2csc(N)c2C(=O)OC)cc1 | n | n | 30 | n | n
Cc1cc(C)n2nc3nc4c(cc3c2n1)CCCC4 | 76 | n | n | n | n
CCOC(=O)CC(=O)CSc1nc(-c2ccc3c(c2)OCO3)cc(C(F)(F)F)c1C#N | 61 | n | n | n | n
CC1CCc2c(C(=O)Nc3nccs3)csc2C1 (configuration not stated) | n | n | 65 | n | n
CCCc1nc(SCC(=O)Nc2cc(C)on2)c2ccccc2n1 | n | n | n | n | n
COc1ccccc1NC(=O)c1nn(-c2ccccc2)ccc1=O | n | n | n | n | n
CCCC/C(O)=N\S(=O)(=O)c1ccc(N=NN(C)C)cc1 | n | n | n | n | n
N#Cc1c(Sc2ncc(C(F)(F)F)cc2Cl)nsc1C/C=N\OCc1ccccc1Br | 69 | n | n | n | n
Cc1cccc(/C=C/C(=O)c2cc(Br)ccc(=O)c2O)c1 | 37 | n | n | n | n
CC1(C)Cc2c(sc3ncn4nc(-c5ccco5)nc4c23)CO1 | n | n | n | n | 33
O=C(CSc1nnc(-c2ccccn2)n1Cc1ccccc1)NC1CCCC1 | n | 16 | n | n | n
CCOCCCNc1nc2c(c(=O)[nH]c(=O)n2C)n1CCCc1ccccc1 | n | n | n | n | n
Cc1ccc(/C=C2\SC(=S)N(Cc3ccccc3)C2=O)o1 | n | n | n | n | n
CCOC(=O)C1=C(N)OC2=C(C(=O)CC(C)(C)C2)C1c1ccco1 (configuration not stated) | n | n | n | n | n
